Converted amounts (≈) assume the structure as drawn.
Legend:
PBMC = test: Cytotoxicity against human PBMC assessed as cell viability after 72 hrs by MTT assay; format: cell-based
In short: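 Normal proliferating human peripheral blood mononuclear cells exposed to compound for 72 h; viability read by MTT; result given as IC50.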

Plasmodium falciparum = test: Antiplasmodial activity against Plasmodium falciparum assessed as growth inhibition; format: functional, organism-based
Candida parapsilosis = test: Antifungal activity against Candida parapsilosis ATCC 22019 assessed as growth inhibition by microdliution method; format: functional; conditions: Lodderomyces parapsilosis
[1] = Selectivity index, ratio of IC50 for human PBMC to MIC for Candida parapsilosis ATCC 22019

| Compound | IC50 (PBMC) [µM] | IC50 (Plasmodium falciparum) [µg/mL] | MIC (Candida parapsilosis) [µM] | Selectivity Index [1] |
| --- | --- | --- | --- | --- |
| COc1cccc2c1C(=O)c1c(O)c3c(c(O)c1C2=O)C[C@@](O)(C(=O)CO)C[C@@H]3O[C@H]1C[C@H](N)[C@H](O)[C@H](C)O1 [DOXORUBICIN] | 1.7 | – | – | – |
| CCCCCCCCCCCCCCCCO[C@@H]1O[C@H](COC(C)=O)[C@@H](O)[C@H](O)[C@H]1O[C@@H]1O[C@@H](C)[C@H](OC(C)=O)[C@@H](OC(C)=O)[C@H]1OC(C)=O | – | 15.7 (≈ 21.8 µM) | – | – |
| CCCCCCCCCCCCCCCCO[C@@H]1O[C@H](COC(C)=O)[C@@H](OC(C)=O)[C@H](O)[C@H]1O[C@@H]1O[C@@H](C)[C@H](OC(C)=O)[C@@H](OC(C)=O)[C@H]1OC(C)=O | – | 7.1 (≈ 9.33 µM) | – | – |
| CCCCCCCCCCCCCCCCO[C@@H]1O[C@H](CO)[C@@H](O)[C@H](O)[C@H]1O[C@@H]1O[C@@H](C)[C@H](OC(C)=O)[C@@H](OC(C)=O)[C@H]1O | > 39.4 | – | 3.15 | 12.5 |
| CCC(C)n1ncn(-c2ccc(N3CCN(c4ccc(OCC5COC(Cn6cncn6)(c6ccc(Cl)cc6Cl)O5)cc4)CC3)cc2)c1=O (stereo not drawn) [ITRACONAZOLE] | 1.53 | – | 0.71 | – |
| CCCCCCCCCCCCCCCCO[C@@H]1O[C@H](COC(=O)CCCCCCCCCCCCCCC)[C@@H](O)[C@H](O)[C@H]1O[C@@H]1O[C@@H](C)[C@H](OC(C)=O)[C@@H](OC(C)=O)[C@H]1OC(C)=O | – | 4.7 (≈ 5.14 µM) | – | – |
| CCCCCCCCCCCCCCCCO[C@@H]1O[C@H](CO)[C@@H](O)[C@H](O)[C@H]1O[C@@H]1O[C@@H](C)[C@H](OC(C)=O)[C@@H](O)[C@H]1OC(C)=O | > 39.4 | – | 6.31 | – |
| CCCCCCCCCCCCCCCCO[C@@H]1O[C@H](CO)[C@@H](O)[C@H](O)[C@H]1O[C@@H]1O[C@@H](C)[C@H](OC(C)=O)[C@@H](OC(C)=O)[C@H]1OC(C)=O | 25.4 | – | 189 | – |
| CCCCCCCCCCCCCCCCO[C@@H]1O[C@H](COC(C)=O)[C@@H](O)[C@H](OC(C)=O)[C@H]1O[C@@H]1O[C@@H](C)[C@H](OC(C)=O)[C@@H](OC(C)=O)[C@H]1OC(C)=O | – | 13 (≈ 17.1 µM) | – | – |
| C[C@@H]1[C@H](O)[C@@H](C)/C=C/C=C/C=C/C=C/C=C/C=C/C=C/[C@H](O[C@@H]2O[C@H](C)[C@@H](O)[C@H](N)[C@@H]2O)C[C@@H]2O[C@](O)(C[C@@H](O)C[C@@H](O)[C@H](O)CC[C@@H](O)C[C@@H](O)CC(=O)O[C@H]1C)C[C@H](O)[C@H]2C(=O)O [AMPHOTERICIN B] | > 5.41 | – | 4.33 | – |
| OC(Cn1cncn1)(Cn1cncn1)c1ccc(F)cc1F [FLUCONAZOLE] | > 16.3 | – | 0.2 | – |

— ChEMBL document CHEMBL3120065, “Antifungal ether diglycosides from Matayba guianensis Aublet” (Bioorg Med Chem Lett, 2014)
